# pIC50: −log10 of the molar value.
# Key:
# [1] = test system: Rattus norvegicus; assay: Effect of AOS scavenger on premeture ventricular complexes PVCs, arrhythmias induced by ischemia-reperfusion in anesthetized rat, duration at 10 mg/kg; format: functional, Cardiac ventricle; settings: 10 mg/kg
# [2] = test system: Rattus norvegicus; assay: Effect of AOS scavenger on ventricular tachycardia (VT),arrhythmias induced by ischemia-reperfusion in anesthetized rat, duration at 10 mg/kg; format: functional, Cardiac ventricle; settings: 10 mg/kg
# [3] = test system: Rattus norvegicus; assay: Effect of AOS scavenger on ventricular tachycardia (VT), arrhythmias induced by ischemia-reperfusion in anesthetized rat, frequency, times at 10 mg/kg; format: functional, Cardiac ventricle
# [4] = test system: Rattus norvegicus; assay: Effect of AOS scavenger on ventricular fibrillation (VF), arrhythmias induced by ischemia-reperfusion in anesthetized rat, duration at 10 mg/kg; format: functional, Cardiac ventricle
# [5] = test system: Rattus norvegicus; assay: Effect of AOS scavenger on ventricular fibrillation (VF), arrhythmias induced by ischemia-reperfusion in anesthetized rat, frequency, times at 10 mg/kg; format: functional, Cardiac ventricle; settings: 10 mg/kg
# [6] = organism: Rattus norvegicus; assay: Inhibition of lipid peroxidation was determined with rat brain tissue homogenates.; format: functional
# Outline: (§1)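 Brains excised from male SD rats (12 weeks), exsanguinated under pentobarbital anesthesia; 5% homogenate in phosphate buffer pH 7.4 incubated with test drug 1 h at 37 °C; lipid peroxide quantified by thiobarbituric acid method.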
# [7] = test system: Rattus norvegicus; assay: Effect of AOS scavenger on ventricular fibrillation (VF),arrhythmias induced by ischemia-reperfusion in anesthetized rat, incidence at 10 mg/kg; 5/5; format: functional, Cardiac ventricle
# [8] = test system: Rattus norvegicus; assay: Effect of AOS scavenger on ventricular tachycardia (VT),arrhythmias induced by ischemia-reperfusion in anesthetized rat incidence at 10 mg/kg; 4/5; format: functional, Cardiac ventricle
# [9] = organism: Rattus norvegicus; assay: Antilipid peroxidation was determined; format: functional
# Outline: (§2)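 Rat brain lipid peroxidation: brains from male SD rats (12 weeks old), exsanguinated under pentobarbital anaesthesia, homogenized to 5% in phosphate buffer pH 7.4. Homogenate incubated with test drug at 37 °C for 1 h. Lipid peroxide quantified by the thiobarbituric acid method.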
# [10] = organism: Rattus norvegicus; assay: Inhibition of lipid peroxidation was determined with rat brain tissue homogenates; format: functional; outline: as §1
# [11] = test system: Rattus norvegicus; assay: Effect of AOS scavenger on premeture ventricular complexes PVCs, arrhythmias induced by ischemia-reperfusion in anesthetized rat, duration at 3 mg/kg; format: functional, Cardiac ventricle
# [12] = test system: Rattus norvegicus; assay: Effect of AOS scavenger on arrhythmias induced by ischemia-reperfusion in anesthetized rat measured as ventricular tachycardia (VT), duration at 3 mg/kg; format: functional, Cardiac ventricle
# [13] = test system: Rattus norvegicus; assay: Effect of AOS scavenger on arrhythmias induced by ischemia-reperfusion in anesthetized rat measured as ventricular tachycardia (VT), frequency, times at 3 mg/kg; format: functional, Cardiac ventricle
# [14] = test system: Rattus norvegicus; assay: Effect of AOS scavenger on ventricular fibrillation (VF), arrhythmias induced by ischemia-reperfusion in anesthetized rat, incidence at 3 mg/kg; format: functional, Cardiac ventricle
# [15] = test system: Rattus norvegicus; assay: Effect of AOS scavenger on arrhythmias induced by ischemia-reperfusion in anesthetized rat measured as ventricular tachycardia (VT), incidence at 3 mg/kg; 6/6; format: functional, Cardiac ventricle
# [16] = test system: Rattus norvegicus; assay: Effect of AOS scavenger on ventricular fibrillation (VF), arrhythmias induced by ischemia-reperfusion in anesthetized rat, incidence at 3 mg/kg; 6/6; format: functional, Cardiac ventricle
# [17] = organism: Rattus norvegicus; assay: Reducing activity determined by the use of stable radical alpha,alpha-di-phenyl-beta-picrylhydrazyl (DPPH); format: functional, organism-based
# Outline: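 Compound mixed with equimolar α,α-diphenyl-β-picrylhydrazyl; absorbance at 517 nm read after 20 min; reducing activity taken as absorbance difference from control.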
# [18] = test system: Rattus norvegicus; assay: Effect of AOS scavenger on premeture ventricular complexes PVCs, arrhythmias induced by ischemia-reperfusion in anesthetized rat, duration at 20 mg/kg; PVSc/min; format: functional, Cardiac ventricle
# Outline: (§3)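 Male SD rats (9–13 weeks, 250–370 g) under pentobarbital anesthesia with artificial respiration underwent thoracotomy and LAD coronary occlusion followed by reperfusion. Dosing was oral, 20 mg/kg at 24 h and again 20 mg/kg at 5 min before occlusion. VF and VT incidence, frequency and duration, and mean PVCs/min were recorded at 10 min postreperfusion.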
# [19] = test system: Rattus norvegicus; assay: Effect of AOS scavenger on ventricular tachycardia (VT),arrhythmias induced by ischemia-reperfusion in anesthetized rat, duration at 20 mg/kg; format: functional, Cardiac ventricle; outline: as §3
# [20] = test system: Rattus norvegicus; assay: Effect of AOS scavenger on ventricular tachycardia (VT), arrhythmias induced by ischemia-reperfusion in anesthetized rat, frequency, times at 20 mg/kg; format: functional, Cardiac ventricle; outline: as §3
# [21] = test system: Rattus norvegicus; assay: Effect of AOS scavenger on ventricular fibrillation (VF),arrhythmias induced by ischemia-reperfusion in anesthetized rat, duration at 20 mg/kg; format: functional, Cardiac ventricle; outline: as §3
# [22] = test system: Rattus norvegicus; assay: Effect of AOS scavenger on ventricular fibrillation (VF), arrhythmias induced by ischemia-reperfusion in anesthetized rat, frequency, times at 20 mg/kg; format: functional, Cardiac ventricle; outline: as §3
# [23] = test system: Rattus norvegicus; assay: Effect of AOS scavenger on ventricular fibrillation (VF),arrhythmias induced by ischemia-reperfusion in anesthetized rat, incidence at 20 mg/kg; 4/8; format: functional, Cardiac ventricle; outline: as §3
# [24] = test system: Rattus norvegicus; assay: Effect of AOS scavenger on ventricular tachycardia (VT),arrhythmias induced by ischemia-reperfusion in anesthetized rat, incidence at 20 mg/kg; 8/8; format: functional, Cardiac ventricle; outline: as §3
# [25] = test system: Rattus norvegicus; assay: Effect of AOS scavenger on ventricular fibrillation (VF), arrhythmias induced by ischemia-reperfusion in anesthetized rat, duration at 3 mg/kg; format: functional, Cardiac ventricle
# [26] = test system: Rattus norvegicus; assay: Effect of AOS scavenger on ventricular tachycardia (VT), arrhythmias induced by ischemia-reperfusion in anesthetized rat, duration at 3 mg/kg; format: functional, Cardiac ventricle
# [27] = test system: Rattus norvegicus; assay: Effect of AOS scavenger on ventricular fibrillation (VF), arrhythmias induced by ischemia-reperfusion in anesthetized rat, frequency, times at 3 mg/kg; format: functional, Cardiac ventricle
# [28] = test system: Rattus norvegicus; assay: Effect of AOS scavenger on ventricular tachycardia (VT), arrhythmias induced by ischemia-reperfusion in anesthetized rat, frequency, times at 3 mg/kg; format: functional, Cardiac ventricle
# [29] = test system: Rattus norvegicus; assay: Effect of AOS scavenger on ventricular fibrillation (VF), arrhythmias induced by ischemia-reperfusion in anesthetized rat, incidence at 3 mg/kg; 8/10; format: functional, Cardiac ventricle
# [30] = test system: Rattus norvegicus; assay: Effect of AOS scavenger on ventricular tachycardia (VT), arrhythmias induced by ischemia-reperfusion in anesthetized rat, incidence at 3 mg/kg; 8/10; format: functional, Cardiac ventricle
# [31] = Reducing activity determined by the use of stable radical alpha,alpha-di-phenyl-beta-picrylhydrazyl (DPPH); design: concentration or dose not given beside the values
# [32] = organism: Rattus norvegicus; assay: Antilipid peroxidation was measured at 10e-5 M concentration; format: functional; outline: as §2
compound,measurement,setting,value
CCCCCCCCCCCCCCCCCCOC1=C(O)[C@@H](C(O)CO)OC1=O (stereo in doubt; 8),PVCs,[1],< 4 PVCs/min
same,Duration,[2],11.8 s
same,Frequency,[3],3.8
same,Duration,[4],122.4 s
same,Frequency,[5],1.6
same,pIC50,[6],5.01
same,Incidence,[7],5 N
same,Incidence,[8],4 N
CCCCCCCCCCCCCCCCCOC1=C(O)OC(C(O)CO)C1=O (centres undefined),Antilipid peroxidation,[9],48.8%
same,pIC50,[10],4.96
O=C1O[C@H]([C@@H](O)CO)C(O)=C1O [ASCORBIC ACID],Antilipid peroxidation,[9],-71%
same,Activity,[11],7.4 min
same,Duration,[12],8.2 s
same,Frequency,[13],3.7
same,Duration,[14],41.4 s
same,Frequency,[14],4
same,Incidence,[15],6 N
same,Incidence,[16],6 N
same,Reducing activity,[17],93.4%
Oc1ncnc2[nH]ncc12 [ALLOPURINOL],Activity,[18],2.7 min
same,Duration,[19],5.9 s
same,Frequency,[20],3.1
same,Duration,[21],1.3 s
same,Frequency,[22],0.9
same,Incidence,[23],4 N
same,Incidence,[24],8 N
CCCCCCCCCCCCCCCCOC1=C(O)OC(C(O)CO)C1=O (centres undefined),Antilipid peroxidation,[9],56.1%
same,pIC50,[10],5.17
CCCCCCCCCCOC1=C(O)OC(C(O)CO)C1=O (centres undefined),Antilipid peroxidation,[9],42.5%
same,pIC50,[10],4.89
CCCCCCCCCCCCCOC1=C(O)OC(C(O)CO)C1=O (centres undefined),Antilipid peroxidation,[9],57.4%
same,pIC50,[10],5.13
Cc1c(C)c2c(c(C)c1O)CC[C@@](C)(CCC[C@H](C)CCC[C@H](C)CCCC(C)C)O2 [ALPHA-TOCOPHEROL],Antilipid peroxidation,[9],52%
same,Activity,[11],23.3 min
same,Duration,[25],111.1 s
same,Duration,[26],7.4 s
same,Frequency,[27],2.1
same,Frequency,[28],3.1
same,Incidence,[29],8 N
same,Incidence,[30],8 N
same,Reducing activity,[31],72%
CCCCCCOc1ccc(COC2=C(O)OC(C(O)CO)C2=O)cc1 (centres undefined),Antilipid peroxidation,[9],38.8%
CCCCCCCCCCCCCCCCCCCCCOC1=C(O)OC(C(O)CO)C1=O (centres undefined),Antilipid peroxidation,[9],30.6%
same,pIC50,[10],4.96
same,Reducing activity,[31],94.3%
CCCCCCCCCCCCCCCCCCOC1=C(O)[C@@H](C(O)CO)OC1=O (stereo in doubt; 5k),Antilipid peroxidation,[9],65.9%
same,Reducing activity,[31],95.4%
CCCCCCCCCCCCCCCCCCOC1=C(O)OC(C2COC(C)(C)O2)C1=O (centres undefined),Antilipid peroxidation,[32],58.5%
same,pIC50,[10],5.62
